The structures appear in SMILES notation.

For data set [1], the target named is Sodium channel protein type 9 subunit alpha (Homo sapiens, UniProt Q15858). Nature of the data set: Inhibition of peripheral nerve sodium channel NaV1.7.
In data set [2] the target is T1, hERG (KCNH2) (Homo sapiens, UniProt Q12809). Nature of the data set: (§1) Displacement of [35S]-labeled MK499 from hERG at 10 uM. As to conditions: probe [35S]-MK499.
The target in data set [3] is T1, hERG (KCNH2). Nature of the data set: Displacement of [35S]-labeled MK499 from hERG at 1 uM. As to conditions: probe [35S]-MK499. For orientation: Displacement assays read how much labelled ligand stays bound in the presence of the test substance.
Data set [4] concerns Rattus norvegicus. Nature of the data set: (§2) Oral bioavailability in rat. Type of data set: ADME, organism-based. The following applies: in vivo.
Data set [5] has as its system Rattus norvegicus. Put plainly: (§3) Half life in rat at 1 mg/kg, iv. The class given is ADME, organism-based. The arrangement: dose 1 mg/kg, route intravenous. As to conditions: in vivo.
Another data set concerns Liver microsomes. Put plainly: (§4) Stability in human liver microsome after 1 hr. The class given is ADME. As to conditions: microsomes, 1 h.
Data set [6] relates to Rattus norvegicus. Nature of the data set: AUC in rat at 3 mg/kg, po. Type of data set: ADME, organism-based, Plasma. Further details: dose 3 mg/kg, route oral. As to conditions: in vivo.
Data set [7] relates to Rattus norvegicus. Put plainly: Anti-allodynic efficacy in rat chronic pain model at 3 mg/kg, po. As to conditions: in vivo. Type of data set: ADME, organism-based. Further details: dose 3 mg/kg, route oral. The procedure, abridged: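 Chronic inflammatory pain induced in rats by intradermal injection of complete Freund's adjuvant (CFA). The read-out was reversal of CFA-induced allodynia after oral dosing.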

The nature of data set [8]: (§5) Cmax in rat at 3 mg/kg, po. The class given is ADME, organism-based. The arrangement: dose 3 mg/kg, route oral. The following applies: in vivo.
In data set [9] the target is Voltage-gated inwardly rectifying potassium channel KCNH2 (Homo sapiens, UniProt Q12809). The description is as §1. The following applies: 10 µM.
Voltage-gated inwardly rectifying potassium channel KCNH2, sequence (Q12809 whole entry): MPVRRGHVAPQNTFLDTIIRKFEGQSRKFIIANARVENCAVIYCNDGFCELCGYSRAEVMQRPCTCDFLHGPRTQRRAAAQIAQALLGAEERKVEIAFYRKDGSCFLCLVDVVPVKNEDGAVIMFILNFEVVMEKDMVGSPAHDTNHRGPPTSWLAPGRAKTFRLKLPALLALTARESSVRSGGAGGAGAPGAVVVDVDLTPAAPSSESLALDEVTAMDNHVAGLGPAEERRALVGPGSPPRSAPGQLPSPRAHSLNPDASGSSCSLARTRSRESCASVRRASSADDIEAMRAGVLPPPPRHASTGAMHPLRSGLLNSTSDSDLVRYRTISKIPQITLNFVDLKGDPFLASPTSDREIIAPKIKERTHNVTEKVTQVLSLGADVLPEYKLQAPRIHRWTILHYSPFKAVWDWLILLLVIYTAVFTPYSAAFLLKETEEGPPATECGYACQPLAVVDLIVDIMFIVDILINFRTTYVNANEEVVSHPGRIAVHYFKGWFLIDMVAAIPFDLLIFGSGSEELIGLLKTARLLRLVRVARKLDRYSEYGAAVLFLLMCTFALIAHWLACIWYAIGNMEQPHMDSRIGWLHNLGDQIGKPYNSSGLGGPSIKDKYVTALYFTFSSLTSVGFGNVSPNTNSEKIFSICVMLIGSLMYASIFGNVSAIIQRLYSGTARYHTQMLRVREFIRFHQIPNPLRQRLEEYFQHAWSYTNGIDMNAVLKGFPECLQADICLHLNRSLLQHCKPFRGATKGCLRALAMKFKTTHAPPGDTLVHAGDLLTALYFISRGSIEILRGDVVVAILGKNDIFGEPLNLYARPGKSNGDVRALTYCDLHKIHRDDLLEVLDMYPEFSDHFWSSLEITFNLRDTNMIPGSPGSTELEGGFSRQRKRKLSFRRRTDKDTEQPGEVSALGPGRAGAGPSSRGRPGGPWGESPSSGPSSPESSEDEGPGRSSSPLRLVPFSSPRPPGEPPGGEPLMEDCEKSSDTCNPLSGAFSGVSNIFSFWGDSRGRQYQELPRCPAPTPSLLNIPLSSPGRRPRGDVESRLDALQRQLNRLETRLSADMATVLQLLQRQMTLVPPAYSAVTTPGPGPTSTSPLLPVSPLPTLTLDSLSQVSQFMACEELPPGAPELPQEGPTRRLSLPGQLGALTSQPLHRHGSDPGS
Data set [10] can be described thus: as §2. The following applies: in vivo. Type of data set: ADME, organism-based.
A short description of data set [11]: as §3. Type of data set: ADME, organism-based. Further details: dose 1 mg/kg, route intravenous. The following applies: in vivo.
A short description of data set [12]: Cmax in rat at 2 mg/kg, po. The class given is ADME, organism-based. The following applies: in vivo. The arrangement: dose 2 mg/kg, route oral.
Data set [13] in a line: as §4. The class given is ADME, microsomes. As to conditions: liver microsomes, read-out: Stability.
Data set [14] in a line: Plasma clearance in rat at 1 mg/kg, iv. Type of data set: ADME, organism-based. Further details: dose 1 mg/kg, route intravenous.
Data set [15] concerns Rattus norvegicus. Nature of the data set: AUC in rat at 2 mg/kg, po. Type of data set: ADME, organism-based, Plasma. As to conditions: in vivo. Further details: dose 2 mg/kg, route oral.
For data set [16], the system named is Rattus norvegicus. Described as §5. Type of data set: ADME, organism-based. As to conditions: in vivo. Further details: dose 3 mg/kg, route oral.

Sodium channel protein type 9 subunit alpha, sequence (Q15858 whole entry): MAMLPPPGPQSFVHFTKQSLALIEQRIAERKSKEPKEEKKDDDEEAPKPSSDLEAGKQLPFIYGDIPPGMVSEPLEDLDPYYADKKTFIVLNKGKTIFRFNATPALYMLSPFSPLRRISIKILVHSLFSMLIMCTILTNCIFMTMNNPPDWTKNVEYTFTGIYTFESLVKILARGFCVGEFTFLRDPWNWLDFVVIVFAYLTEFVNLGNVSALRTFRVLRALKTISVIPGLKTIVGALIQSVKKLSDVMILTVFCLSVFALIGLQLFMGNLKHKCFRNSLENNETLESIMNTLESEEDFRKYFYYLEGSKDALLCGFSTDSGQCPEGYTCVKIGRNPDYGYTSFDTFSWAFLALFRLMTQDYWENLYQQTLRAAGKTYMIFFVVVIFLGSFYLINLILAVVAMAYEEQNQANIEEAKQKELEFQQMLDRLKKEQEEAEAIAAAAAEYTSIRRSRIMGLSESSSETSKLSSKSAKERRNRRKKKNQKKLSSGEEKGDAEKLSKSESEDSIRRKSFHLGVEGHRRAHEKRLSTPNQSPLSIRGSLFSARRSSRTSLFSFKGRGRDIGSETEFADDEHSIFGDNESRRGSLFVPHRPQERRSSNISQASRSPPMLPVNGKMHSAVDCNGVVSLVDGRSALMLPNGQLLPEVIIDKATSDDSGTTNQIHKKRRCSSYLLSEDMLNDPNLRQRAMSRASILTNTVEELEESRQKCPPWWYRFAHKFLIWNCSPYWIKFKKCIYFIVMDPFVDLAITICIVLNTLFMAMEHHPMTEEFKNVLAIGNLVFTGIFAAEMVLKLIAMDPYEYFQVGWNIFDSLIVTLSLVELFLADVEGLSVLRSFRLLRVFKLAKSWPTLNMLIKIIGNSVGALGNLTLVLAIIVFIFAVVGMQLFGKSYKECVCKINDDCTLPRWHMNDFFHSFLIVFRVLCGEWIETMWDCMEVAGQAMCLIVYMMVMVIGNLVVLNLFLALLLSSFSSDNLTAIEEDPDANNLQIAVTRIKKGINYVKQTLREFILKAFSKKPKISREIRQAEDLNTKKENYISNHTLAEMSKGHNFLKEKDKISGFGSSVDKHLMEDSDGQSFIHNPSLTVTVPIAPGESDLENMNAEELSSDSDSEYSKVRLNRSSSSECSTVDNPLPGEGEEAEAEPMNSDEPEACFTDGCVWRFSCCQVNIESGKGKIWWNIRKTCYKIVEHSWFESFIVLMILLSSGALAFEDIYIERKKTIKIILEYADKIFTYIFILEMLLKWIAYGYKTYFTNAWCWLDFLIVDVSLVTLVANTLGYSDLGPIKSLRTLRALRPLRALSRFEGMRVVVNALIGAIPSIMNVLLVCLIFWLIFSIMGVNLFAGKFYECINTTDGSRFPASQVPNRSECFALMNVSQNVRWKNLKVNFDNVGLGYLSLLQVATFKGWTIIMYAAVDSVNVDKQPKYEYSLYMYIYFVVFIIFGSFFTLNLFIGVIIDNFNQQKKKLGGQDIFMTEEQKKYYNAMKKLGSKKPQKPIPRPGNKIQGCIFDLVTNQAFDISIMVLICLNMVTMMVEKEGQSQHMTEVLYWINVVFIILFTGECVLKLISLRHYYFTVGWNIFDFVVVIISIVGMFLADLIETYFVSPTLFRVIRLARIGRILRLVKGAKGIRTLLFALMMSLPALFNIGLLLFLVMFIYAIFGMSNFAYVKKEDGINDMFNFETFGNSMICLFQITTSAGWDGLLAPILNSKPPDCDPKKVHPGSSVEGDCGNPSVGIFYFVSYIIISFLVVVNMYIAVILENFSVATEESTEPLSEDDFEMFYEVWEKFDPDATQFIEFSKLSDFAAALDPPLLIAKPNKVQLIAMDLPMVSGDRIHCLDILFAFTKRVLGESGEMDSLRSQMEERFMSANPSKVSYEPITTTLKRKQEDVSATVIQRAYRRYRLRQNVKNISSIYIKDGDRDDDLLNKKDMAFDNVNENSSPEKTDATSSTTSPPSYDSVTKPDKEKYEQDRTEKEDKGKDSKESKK
T1 sequence (Q12809 whole entry): as the sequence (Q12809 whole entry) above

As to `COc1ccc(CCC(O)[C@@H]2CCC[C@H]2C(=O)NCc2cc(Cl)cc(Cl)c2)cc1` (relative stereo), the IC50 in data set [1] worked out at 1210 nM. Besides, on hERG (KCNH2) [2], the inhibition at 10 µM is 70%.

For `O=C(NCc1ccccc1)[C@@H]1CCC[C@H]1C(O)CCc1ccccc1OC(F)(F)F` (relative stereo), the IC50 in data set [1] amounted to 320 nM. This molecule also came in with an inhibition at 10 µM on hERG (KCNH2) [2] of 92%.

Regarding `O=S(=O)(NC[C@@H]1CCC[C@H]1C(O)CCc1ccccc1)c1ccc(OC(F)(F)F)cc1` (relative stereo), the IC50 in [1] came out at 630 nM. This molecule had an inhibition at 10 µM on hERG (KCNH2) [2] of 90%.

On to `CS(=O)(=O)c1ccc(CCC(O)[C@@H]2CCC[C@H]2C(=O)NCc2ccc(OC(F)(F)F)cc2)cc1` (relative stereo), for which, in [1], the IC50 was above 3000 nM.

For the molecule `OC(CCc1ccccc1)[C@@H]1CCC[C@H]1OCCc1ccc(OC(F)(F)F)cc1` (relative stereo), the half-inhibitory concentration (IC50) in data set [1] was above 3000 nM. The molecule also had an inhibition at 10 µM at hERG (KCNH2) [2] of 70%.

Molecule `CN(Cc1ccccc1)C(=O)[C@@H]1CCC[C@H]1C(=O)NCc1ccc(OC(F)(F)F)cc1` (relative stereo) showed an IC50 in [1] of 1490 nM.

With `O=C(NC[C@@H]1CCC[C@H]1C(O)CCc1ccccc1)c1ccc(OC(F)(F)F)cc1` (relative stereo), the IC50 in data set [1] was determined as 330 nM. This molecule also showed an inhibition at 10 µM on hERG (KCNH2) [2] of 84%. At 1 µM the inhibition on hERG (KCNH2) [3] was 45%.

`O=C(NCc1ccccc1)[C@@H]1CCC[C@H]1C(O)CCc1ccccc1` (relative stereo): in data set [1], the IC50 was above 3000 nM.

For `OC(CCc1ccccc1)[C@@H]1CCC[C@H]1OCCc1cc(Cl)cc(Cl)c1` (relative stereo), in [1], the IC50 is above 3000 nM. The same molecule displayed an inhibition at 10 µM on hERG (KCNH2) [2] of 40%.

In data set [1], `O=C(NCc1cc(Cl)cc(Cl)c1)[C@@H]1CCC[C@H]1C(O)CCc1ccc(OC(F)(F)F)cc1` (relative stereo) displayed a half-inhibitory concentration (IC50) of 870 nM. This molecule displayed an inhibition at 10 µM at hERG (KCNH2) [2] of 93%.

Molecule `O=C(NCc1ccccc1)[C@@H]1CCC[C@H]1C(O)CCc1ccc(OC(F)(F)F)cc1` (stereo in doubt; 13) displayed a F in the data set with Rattus norvegicus [4] of 40%. Further, the T1/2 with Rattus norvegicus [5] is 1.6 h. The molecule also gave an IC50 in data set [1] of 640 nM. The Stability in the data set on Liver microsomes amounted to 13%. The AUC with Rattus norvegicus [6] is 5.3 µM·h. In the data set with Rattus norvegicus [7], this molecule yielded an Efficacy of 25%. In data set [8], this molecule displayed a Cmax of 1900 nM. The Inhibition in data set [9] was determined as 52%.

Regarding `CN(Cc1ccc(-c2ccccc2S(N)(=O)=O)cc1)C(=O)[C@@H]1CCC[C@H]1C(=O)NCc1ccc(OC(F)(F)F)cc1` (relative stereo), in data set [10], the bioavailability came out at 44%. This molecule showed a half-life in data set [11] of 1 h. In data set [12], this molecule gave a Cmax of 1000 nM. Inhibition in [1] was half-maximal at 290 nM (IC50). The remaining at 1 h in data set [13] came to 4%. Also, the Efficacy in the data set on Rattus norvegicus [7] is reported as 43%. In [14], this molecule gave a clearance of 14 mL/min/kg. This molecule also gave an AUC in the data set on Rattus norvegicus [15] of 1.8 µM·h. In addition, the inhibition at 10 µM on hERG (KCNH2) [2] was 54%.

Turning to `O=C(NCc1cc(Cl)cc(Cl)c1)[C@@H]1CCC[C@H]1C(O)CCc1ccccc1` (relative stereo), in data set [1], the IC50 is 980 nM. Further, the inhibition at 10 µM on hERG (KCNH2) [2] was found to be 91%.

In data set [1], `O=S(=O)(NC[C@@H]1CCC[C@H]1C(O)CCc1ccccc1)c1cc(Cl)cc(Cl)c1` (relative stereo) displayed an IC50 above 3000 nM. This molecule registered an inhibition at 10 µM on hERG (KCNH2) [2] of 90%.

`O=C(NCc1ccccc1)[C@@H]1CCC[C@H]1C(O)CCc1ccc(OC(F)(F)F)cc1` (stereo in doubt; 13A): the IC50 in data set [1] is 520 nM. Also, the Inhibition in data set [9] is listed as 68%.

Molecule `O=C(NC[C@@H]1CCC[C@H]1C(O)CCc1ccccc1)c1cc(Cl)cc(Cl)c1` (relative stereo) came in with an IC50 in data set [1] above 3000 nM. The molecule further returned an inhibition at 10 µM at hERG (KCNH2) [2] of 79%.

As to `O=C(NCc1cc(Cl)cc(Cl)c1)[C@@H]1CCC[C@H]1C(O)CCc1cccc(OC(F)(F)F)c1` (relative stereo), the IC50 in data set [1] stood at 440 nM. At hERG (KCNH2) [2], this molecule displayed an inhibition at 10 µM of 87%.

With `OC(CCc1ccccc1)[C@@H]1CCC[C@H]1COCc1cc(Cl)cc(Cl)c1` (relative stereo), the IC50 in [1] was found to be 1110 nM. Moreover, the inhibition at 10 µM at hERG (KCNH2) [2] is 59%.

On to `O=C(NCc1cc(Cl)cc(Cl)c1)[C@@H]1CCC[C@H]1C(O)CCc1ccccc1OC(F)(F)F` (relative stereo), for which half-maximal inhibition in [1] (IC50) required 1150 nM. 10 µM produced 73% inhibition on hERG (KCNH2) [2].

Molecule `O=C(NCc1ccccc1)[C@@H]1CCC[C@H]1C(O)CCc1ccc(OC(F)(F)F)cc1` (stereo in doubt; 13B) gave a F in the data set with Rattus norvegicus [4] of 65%. Moreover, the half-life in data set [11] is 1.6 h. Moreover, the IC50 in data set [1] was determined as 360 nM. The molecule further returned a Stability with Liver microsomes of 49%. For the same molecule, in the data set with Rattus norvegicus [6], the AUC came to 9 µM·h. For the same molecule, the Efficacy in the data set on Rattus norvegicus [7] is 31%. In addition, the Cmax in the data set with Rattus norvegicus [16] is 2300 nM. In data set [14], this molecule displayed a clearance of 9 mL/min/kg. The molecule further registered an inhibition at 10 µM on hERG (KCNH2) [2] of 60%.

In [1], `OC(CCc1ccccc1)[C@@H]1CCC[C@H]1COCc1ccc(OC(F)(F)F)cc1` (relative stereo) returned an IC50 of 820 nM. Also, on hERG (KCNH2) [2], the inhibition at 10 µM is 65%.

`O=C(NCc1ccccc1)[C@@H]1CCC[C@H]1C(O)CCc1cccc(OC(F)(F)F)c1` (relative stereo) yielded an IC50 in data set [1] of 230 nM. This molecule also gave an inhibition at 10 µM on hERG (KCNH2) [2] of 89%.

With `O=C(NCc1ccccc1C(F)(F)F)[C@@H]1CCC[C@H]1C(O)CCc1cccc(OC(F)(F)F)c1` (relative stereo), in data set [1], the IC50 came to 440 nM. The inhibition at 10 µM at hERG (KCNH2) [2] was determined as 78%.

As usually defined, the IC50 is the point on the concentration scale where inhibition reaches its midpoint. A higher IC50 goes with weaker potency. The term inhibition denotes the change of the read-out against control, counted positive when it falls. Read a low inhibition as little suppression. What is called AUC is concentration integrated over time. High values mean high exposure, low ones low exposure. For orientation: Cmax means the highest concentration seen after dosing. What is called Inhibition is the percentage by which the read-out fell short of the control. In general, bioavailability refers to dose-corrected exposure relative to a reference, in per cent. Low readings indicate poor availability, high ones good availability. The term half-life denotes the time needed for the level to fall by half in the phase considered. High values mean slow loss, low ones fast loss. By clearance is commonly meant the volume of plasma or blood freed of the substance per unit of time.

(Values after ChEMBL document CHEMBL1138981, “Synthesis and SAR of 1,2-trans-(1-hydroxy-3-phenylprop-1-yl)cyclopentane carboxamide derivatives, a new class of sodium channel blockers” (Bioorg Med Chem Lett, 2006).)
